# According to ChEMBL document CHEMBL1155128, “Kinetic studies and bioactivity of potential manzamine prodrugs” (J Nat Prod, 2008):
# Active and inactive are the calls of the source. No cut-off for these calls is given here.
# What was measured:
# Plasmodium berghei [1] = assay: Antimalarial activity as reduced parasitaemia at day 14 in Plasmodium berghei NK65 infected mice (Mus musculus) at 10 mg/kg peroral dose […]; format: functional; design: scale not given: the % may be the effect or the level left; details: route oral
# Outline: (§1)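 Peters 4-day suppressive test. Male Swiss Webster mice (18-20 g), 5 per group, infected ip with 2 X10^7 P. berghei NK-65 parasitized red cells. Compounds in 0.1N HCl given orally about 2 h post-infection, once daily on days 0-2; vehicle and β-arteether control groups. Parasitemia followed on Giemsa-stained tail blood smears up to day 28.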
# Candida albicans = assay: Antimicrobial activity against Candida albicans ATCC 90028; format: functional, organism-based
# Plasmodium berghei [2] = assay: Antimalarial activity as reduced parasitaemia at day 10 in Plasmodium berghei NK65 infected mice (Mus musculus) at 30 mg/kg peroral dose […] post infection; format: functional; design: scale not given: the % may be the effect or the level left; details: route oral; outline: as §1
# Leishmania donovani = assay: Antileishmanial activity against Leishmania donovani promastigotes after 72 hrs by almar blue assay; format: functional, organism-based
# Plasmodium berghei [3] = assay: Antimalarial activity as reduced parasitaemia day 7 in Plasmodium berghei NK65 infected mice (Mus musculus) at 10 mg/kg peroral dose […] […]; format: functional; design: scale not given: the % may be the effect or the level left; details: route oral; outline: as §1
# Plasmodium berghei [4] = assay: Antimalarial activity as reduced parasitaemia at day 14 in Plasmodium berghei NK65 infected mice (Mus musculus) at 30 mg/kg peroral dose once daily for 3 days post infection; design: scale not given: the % may be the effect or the level left; details: route oral
# Plasmodium berghei [5] = assay: Antimalarial activity as reduced parasitaemia at day 7 in Plasmodium berghei NK65 infected mice (Mus musculus) at 30 mg/kg peroral dose […] post infection; format: functional; design: scale not given: the % may be the effect or the level left; details: route oral; outline: as §1
# Plasmodium berghei [6] = assay: Antimalarial activity as reduced parasitaemia on day 10 in Plasmodium berghei NK65 infected mice (Mus musculus) at 10 mg/kg peroral dose […] post infection; format: functional; design: scale not given: the % may be the effect or the level left; details: route oral; outline: as §1
# [7] = Cytotoxicity against african green monkey Vero cells after 48 hrs by neutral red assay; format: cell-based; details: chlorocebus sabaeus
# Outline: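 Vero monkey kidney cells seeded at 25,000 cells/well and grown 24 h, then given samples at several concentrations for 48 h. Viable cells were counted by neutral red. IC50 was taken from dose-response curves, with doxorubicin as positive control.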
# [8] = tested on: Mycobacterium intracellulare; assay: Antimicrobial activity against Mycobacterium intracellular ATCC 23068; format: functional, organism-based
# Outline: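 M. intracellulare ATCC 23068 tested by a modified Franzblau method. […] Fluorescence read at 544ex/590em before and after incubation.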
# Staphylococcus aureus = assay: Antimicrobial activity against methicillin-resistant Staphylococcus aureus ATCC 43300; format: functional, organism-based
# Vero = assay: Cytotoxicity against african green monkey Vero cells at 4.76 ug/ml after 48 hrs by neutral red assay; format: functional, cell-based; details: Chlorocebus sabaeus
# Cryptococcus neoformans = assay: Antimicrobial activity against Cryptococcus neoformans ATCC 90113; format: functional, organism-based
# Plasmodium falciparum [9] = assay: Antimalarial activity against chloroquine-sensitive Plasmodium falciparum D6 as LDH activity; format: functional, organism-based
# Outline: (§2)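 Red cells infected with P. falciparum D6 or W2 (2% parasitemia, 2% hematocrit, RPMI 1640 with 10% human serum and 60 µg/mL amikacin) added to serially diluted samples. Gassed with 90% N2/5% O2/5% CO2 and held 37 °C for 72 h. Parasite LDH read with Malstat plus NBT/PES at 650 nm. IC50 from dose-response curves; artemisinin and chloroquine controls.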
# Plasmodium falciparum [10] = assay: Antimalarial activity against chloroquine-resistant Plasmodium falciparum W2 by LDH activity; format: functional, organism-based; outline: as §2
# [11] = biological target: Glycogen synthase kinase-3 beta (Homo sapiens, UniProt P49841); assay: Inhibition of GSK3-beta
# [12] = biological target: Glycogen synthase kinase-3 alpha (Homo sapiens, UniProt P49840); assay: Inhibition of GSK3alpha
# Glycogen synthase kinase-3 alpha, sequence (P49840 whole entry): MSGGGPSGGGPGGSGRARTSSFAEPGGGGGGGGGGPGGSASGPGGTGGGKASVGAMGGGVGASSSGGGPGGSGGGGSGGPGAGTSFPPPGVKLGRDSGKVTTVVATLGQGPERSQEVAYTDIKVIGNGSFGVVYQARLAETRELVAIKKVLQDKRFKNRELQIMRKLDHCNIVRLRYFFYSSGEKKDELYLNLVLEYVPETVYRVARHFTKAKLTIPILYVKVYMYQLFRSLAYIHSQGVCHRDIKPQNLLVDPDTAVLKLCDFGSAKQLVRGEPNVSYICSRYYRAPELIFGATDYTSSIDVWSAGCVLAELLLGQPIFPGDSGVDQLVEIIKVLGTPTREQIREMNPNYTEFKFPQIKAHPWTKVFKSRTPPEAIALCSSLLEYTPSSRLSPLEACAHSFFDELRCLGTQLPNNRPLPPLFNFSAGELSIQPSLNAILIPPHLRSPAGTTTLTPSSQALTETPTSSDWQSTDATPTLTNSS
# Glycogen synthase kinase-3 beta, sequence (P49841 whole entry): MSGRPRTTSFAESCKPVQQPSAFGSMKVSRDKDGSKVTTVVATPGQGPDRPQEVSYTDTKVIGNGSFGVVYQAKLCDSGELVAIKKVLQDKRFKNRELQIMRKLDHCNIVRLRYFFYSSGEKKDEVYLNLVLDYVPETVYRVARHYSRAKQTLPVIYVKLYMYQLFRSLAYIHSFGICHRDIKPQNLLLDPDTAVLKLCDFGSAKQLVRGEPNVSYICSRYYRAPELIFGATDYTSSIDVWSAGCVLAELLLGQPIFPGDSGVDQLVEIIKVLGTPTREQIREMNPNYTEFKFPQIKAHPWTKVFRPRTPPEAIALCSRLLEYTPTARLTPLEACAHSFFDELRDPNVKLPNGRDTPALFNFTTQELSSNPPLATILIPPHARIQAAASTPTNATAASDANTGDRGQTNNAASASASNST
SMILES,Activity (Plasmodium berghei [1]) [%],IC50 (Candida albicans) [mg/L],MIC (Candida albicans) [mg/L],IC90 (Leishmania donovani) [mg/L],Activity (Plasmodium berghei [3]) [%],Activity (Plasmodium berghei [6]) [%],IC50 [8] [mg/L],MIC [8] [mg/L],IC50 (Staphylococcus aureus) [mg/L],IC50 (Leishmania donovani) [mg/L],IC50 (Cryptococcus neoformans) [mg/L],MIC (Cryptococcus neoformans) [mg/L],IC50 (Plasmodium falciparum [9]) [mg/L],IC50 (Plasmodium falciparum [10]) [mg/L],MIC (Staphylococcus aureus) [mg/L],CC50 at 48 h ([7]; read-out: TC50) [mg/L],MBC [8] [mg/L],MFC (Staphylococcus aureus) [mg/L],also measured
Oc1cccc2c1[nH]c1c(C3=C[C@@]4(O)CC/C=C\CCCCN5CC[C@@H]3[C@]3(C[C@@H]6/C=C\CCCCN6[C@H]34)C5)nccc12,32,10,5,11,57,35,0.25,0.31,6.5,,,,,,,,,,Activity (Plasmodium berghei [2]): 83%; Activity (Plasmodium berghei [4]): 67%; Activity (Plasmodium berghei [5]): 100%; CC50 at 48 h [7]: 1.1 mg/L
"CC(=O)Oc1cccc2c1[nH]c1c(C3=C[C@@]4(OC(C)=O)CC/C=C\CCCCN5CC[C@@H]3[C@]3(C[C@@H]6/C=C\CCCCN6[C@H]34)C5)nccc12 [8,12-DIACETOXYMANZAMINE A]",,> 20,,35,,,4.5,,2,16,> 20,10,1.3,1.2,5,,,,Activity (Vero): inactive
CC(=O)Oc1cccc2c1[nH]c1c(C3=C[C@@]4(O)CC/C=C\CCCCN5CC[C@@H]3[C@]3(C[C@@H]6/C=C\CCCCN6[C@H]34)C5)nccc12 [8-ACETOXYMANZAMINE A],8,1.5,2.5,7,61,51,0.1,0.16,0.5,3.4,1.5,2.5,0.0096,0.03,,370,> 20,20,MFC (Candida albicans): 5 mg/L; Activity (Plasmodium berghei [2]): 84%; MFC (Cryptococcus neoformans): 5 mg/L; Activity (Plasmodium berghei [4]): 48%; Activity (Plasmodium berghei [5]): 93%
COc1cccc2c1[nH]c1c(C3=C[C@@]4(O)CC/C=C\CCCCN5CC[C@@H]3[C@]3(C[C@@H]6/C=C\CCCCN6[C@H]34)C5)nccc12 [8-METHOXYMANZAMINE A],,3,10,24,,,0.15,0.63,0.55,5,2,,0.037,0.047,> 20,980,20,> 20,MFC (Candida albicans): > 20 mg/L
C[C@@H]1[C@H](O)[C@@H](C)/C=C/C=C/C=C/C=C/C=C/C=C/C=C/[C@H](O[C@@H]2O[C@H](C)[C@@H](O)[C@H](N)[C@@H]2O)C[C@@H]2O[C@](O)(C[C@@H](O)C[C@@H](O)[C@H](O)CC[C@@H](O)C[C@@H](O)CC(=O)O[C@H]1C)C[C@H](O)[C@H]2C(=O)O [AMPHOTERICIN B],,0.1,0.63,0.36,,,,,,0.4,1,2.5,,,,,,,MFC (Cryptococcus neoformans): 2.5 mg/L
C[C@@H]1CC[C@H]2[C@@H](C)C(=O)O[C@@H]3O[C@@]4(C)CC[C@@H]1[C@]32OO4 [ARTEMISININ],,,,,,,,,,,,,0.0043,0.0044,,,,,
O=C(O)c1cn(C2CC2)c2cc(N3CCNCC3)c(F)cc2c1=O [CIPROFLOXACIN],,,,,,,,0.5,,,,,,,0.25,,> 20,1,
O[C@]12C=C(c3nccc4c3[nH]c3ccccc34)[C@@H]3CCN(CCCC/C=C\CC1)C[C@@]31C[C@@H]3/C=C\CCCCN3[C@H]12 [MANZAMINE A],90,,,1.8,100,100,,0.63,,,,10,,0.005,,680,,,IC50 [11]: 10 µM; IC50 [12]: 25 µM
N=C(N)c1ccc(OCCCCCOc2ccc(C(=N)N)cc2)cc1 [PENTAMIDINE],,,,1.8,,,,,,0.9,,,,,,,,,
